pEC50: −log10 of the molar value. Activity calls are given as the source filed them. No cut-off for these calls is given here.
What was measured:
[1] = system: Human immunodeficiency virus 1; assay: Antiviral activity against wild type HIV1 NL4-3 infected MT4 cells by MTT method; format: functional, organism-based; conditions: Human immunodeficiency virus 1, NL4-3, MT4
Procedure, shortened: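 MT-4 lymphoid cells infected with HIV-1 NL4-3 in the presence of graded drug concentrations. Viable cells counted by MTT colorimetric assay at day 5 post-infection. EC50 is the concentration protecting 50% of cells from HIV-induced death. Mean of at least two experiments.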

[2] = system: Human immunodeficiency virus 1; assay: Antiviral activity against HIV1 K103N mutant strain infected MT4 cells by MTT method; format: functional, organism-based; conditions: Human immunodeficiency virus 1, K103N
[3] = system: Human immunodeficiency virus 1; assay: Antiviral activity against HIV1 Y188L mutant strain infected MT4 cells by MTT method; format: functional, organism-based; conditions: Human immunodeficiency virus 1, Y188L, MT4
[4] = system: Human immunodeficiency virus 1; assay: Antiviral activity against HIV1 IRLL98 mutant strain infected MT4 cells by MTT method at 11 uM; format: functional; conditions: Human immunodeficiency virus 1, IRLL98, MT4
Procedure, shortened: (§1)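 MT-4 cells infected with the mutant HIV-1 strain and treated with compound. Viable cells were measured by MTT colorimetric assay on day 5 post-infection. The value is the percent inhibition of HIV-induced cell death at the stated micromolar concentration. Values are the mean of at least two experiments.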

MT4 [5] = assay: Cytotoxicity against MT4 cells by MTT method; format: functional; conditions: Homo sapiens
Procedure, shortened: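 Mock-infected MT-4 cells exposed to graded drug concentrations. Viability assessed by MTT colorimetric method at day 5. CC50 is the concentration causing 50% death of noninfected cells. Mean of at least two experiments.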

[6] = system: Human immunodeficiency virus type 1 reverse transcriptase (Human immunodeficiency virus 1), Q72547 [K103N]; assay: Inhibition of K103N mutant HIV1 reverse transcriptase by [3H]dTTP poly(rA)/oligo(dT) incorporation at 400 uM
Procedure, shortened: (§2)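 RNA-dependent DNA polymerase assay of recombinant RT at 5–10 nM. Template: poly(rA)/oligo(dT) (0.3 μM 3'-OH ends) with 10 μM [3H]-dTTP. Run 10 min at 37 °C with increasing inhibitor. TCA-precipitated product was counted on GF/C filters. Highest concentration tested was 400 μM.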

[7] = system: Human immunodeficiency virus type 1 reverse transcriptase (Human immunodeficiency virus 1), Q72547 [Y181I]; assay: Inhibition of Y181I mutant HIV1 reverse transcriptase by [3H]dTTP poly(rA)/oligo(dT) incorporation at 400 uM; procedure, shortened: as §2
[8] = target: Human immunodeficiency virus type 1 reverse transcriptase (Human immunodeficiency virus 1) (UniProt Q72547)
[9] = system: Human immunodeficiency virus 1; assay: Antiviral activity against HIV1 IRLL98 mutant strain infected MT4 cells by MTT method; format: functional, organism-based; conditions: Human immunodeficiency virus 1, IRLL98, MT4
Procedure, shortened: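 MT-4 cells infected with the HIV-1 mutant strain, or mock-infected for cytotoxicity, in the presence of a range of drug concentrations. Viable cells were counted by MTT colorimetric assay on day 5 post-infection. EC50 is the concentration that blocks 50% of HIV-induced cell death. Values are the mean of at least two experiments. IRLL98 carries RT mutations K101Q, Y181C and G190A, plus NRTI mutations.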

[10] = system: Human immunodeficiency virus 1; assay: Antiviral activity against wild type HIV1 NL4-3 infected MT4 cells by MTT method at 2.3 uM; format: functional; conditions: Human immunodeficiency virus 1, NL4-3, MT4
Procedure, shortened: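 MT-4 cells infected with HIV-1 NL4-3 and exposed to drug. Viable cells measured by MTT assay at day 5 post-infection. Result given as percent inhibition of HIV-induced cell death at the stated micromolar concentration. Mean of at least two experiments.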

MT4 [11] = assay: Cytotoxicity against MT4 cells by MTT method at 11 uM; format: functional, Homo sapiens
[12] = target: Human immunodeficiency virus type 1 reverse transcriptase (Human immunodeficiency virus 1) (UniProt Q72547); assay: Inhibition of wild type HIV1 reverse transcriptase by [3H]dTTP poly(rA)/oligo(dT) incorporation at 400 uM; procedure, shortened: as §2
[13] = system: Human immunodeficiency virus type 1 reverse transcriptase (Human immunodeficiency virus 1), Q72547 [K103N]
[14] = system: Human immunodeficiency virus type 1 reverse transcriptase (Human immunodeficiency virus 1), Q72547 [Y181I]
[15] = system: Human immunodeficiency virus 1; assay: Antiviral activity against HIV1 K103N mutant strain infected MT4 cells by MTT method at 62 uM; format: functional; conditions: Human immunodeficiency virus 1, K103N; procedure, shortened: as §1

| SMILES | pEC50 [1] | pEC50 [2] | pEC50 [3] | inhibition at 11 µM [4] [%] | CC50 (MT4 [5]) [µM] | ID50 [6] | ID50 [7] | ID50 [8] [µM] | pEC50 [9] | inhibition at 2.3 µM [10] [%] | Activity (MT4 [11]) [%] | ID50 [12] | ID50 [13] [µM] | ID50 [14] [µM] | inhibition at 62 µM [15] [%] |
| --- | --- | --- | --- | --- | --- | --- | --- | --- | --- | --- | --- | --- | --- | --- | --- |
| CCCCOc1ccc(CSc2nc(O)c(C)c(Cc3c(Cl)cccc3Cl)n2)cc1 | < 5.51 | < 5.51 | < 5.51 | 34 | 3.1 | inactive | inactive | 2.8 |  |  |  |  |  |  |  |
| Cc1c(O)nc(SCc2ccc(C(C)C)cc2)nc1Cc1c(Cl)cccc1Cl |  | < 4.24 | < 4.24 |  |  | inactive | inactive |  | < 4.24 | 35 | 45 | inactive |  |  |  |
| COc1ccc(CCCSc2nc(O)c(C)c(Cc3c(Cl)cccc3Cl)n2)cc1 | 9.36 | < 6.00 | < 6.00 |  | 1 |  |  | 0.037 | 6.96 |  |  |  | 0.5 | 0.3 |  |
| Cc1c(O)nc(SCc2ccc(C(C)C)cc2)nc1Cc1c(F)cccc1F | 6.24 |  | < 4.21 |  | > 62 | inactive | inactive | 3 | 4.80 |  |  |  |  |  | 33 |
